High-throughput results: PubChem, The Scripps Research Institute Molecular Screening Center
Only some compounds are listed: those with a hit (about 2.6% of all), similar ones and a draw of the others.
TCR-CD3 inh – blocks the human TCR-CD3 interaction | TAMRA-labeled TCR probe fluorescence, biochemical | inhibition, % at 9.4 µM | hit rate 0.37% among 360,000; in the data active = inhibition above about 19%;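 note: recombinant mutant TCR 2C K166C tagged with TAMRA read by polarization; 0% = receptor in buffer alone and 100% = receptor with positive control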
ABHD4 inh – ABHD4 (mouse) inhibition, primary FP screen; purified mABHD4, FP-Rh probe fluorescence polarization; hit rate 0.54% among 370,000; inhibition, % at 8.92 µM;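 active = inhibition exceeding the mean over every tested compound plus 3 SD, cut at about 30% in these data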;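 note: 0% = plate median of compound wells and 100% = S159A mutant with DMSO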
Target sequence (Q8VD66 whole entry, looked up): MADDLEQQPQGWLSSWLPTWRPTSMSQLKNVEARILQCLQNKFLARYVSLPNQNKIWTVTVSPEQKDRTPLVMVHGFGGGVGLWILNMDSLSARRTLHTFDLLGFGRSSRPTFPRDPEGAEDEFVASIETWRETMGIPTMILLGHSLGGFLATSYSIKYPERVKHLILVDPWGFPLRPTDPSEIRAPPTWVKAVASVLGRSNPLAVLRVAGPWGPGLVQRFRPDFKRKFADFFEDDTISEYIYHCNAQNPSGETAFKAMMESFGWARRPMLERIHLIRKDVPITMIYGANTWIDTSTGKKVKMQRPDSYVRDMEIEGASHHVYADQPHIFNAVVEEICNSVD
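assay system = mABHD4 protein | compound dosing = single nominal dose of 8.92 µM, 0.89% DMSO final | read-out basis = percent inhibition of probe binding, normalized to plate controls | schedule = Enzyme–compound pre-incubation 45 min, then probe 60 min, both 25 °C | detection = fluorescence polarization, excitation 525 nm, emission 598 nm, BODIPY TMR filters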
PRMT1 inh – blocks human protein arginine methyltransferase 1; recombinant PRMT1, activity-based probe fluorescence polarization; inhibition, % at 2.79 µM; hit rate 1.3% among 370,000; AID 652257;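 active = inhibition above about 21% made by adding two undisclosed values, limit read from the data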
HTRA1 inhibitor – inhibitors of human serine peptidase HTRA1 | recombinant HTRA1, FP-rhodamine activity-based probe, fluorescence polarization | inhibition, % at 5.96 µM | hit rate 0.5% among 340,000 | AID 504803; in the data active = inhibition above about 36%;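 note: 0% = enzyme with DMSO and 100% = wells lacking enzyme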
SIAE inh – inhibitors of human sialic acid acetylesterase SIAE. Q9HAT2. SIAE FP-Rh probe binding, fluorescence polarization. inhibition, % at 9.66 µM. hit rate 0.69% among 370,000;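 active = inhibition above a cutoff: mean of compounds within the control limits plus 3 SD of those, cut at about 17% in these data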;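 note: 0% = plate median of compound wells and 100% = probe without SIAE protein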
SIAE confirm – confirmation of human SIAE inhibitors | shares compounds with SIAE inh | SIAE FP-Rh activity-based probe, fluorescence polarization | inhibition, % at 9.66 µM | hit rate 13% among 2,300 | AID 1117263;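 active = mean inhibition of the replicates above the hit cutoff set in the primary screen, cut at about 17% in these data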;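 note: 0% = SIAE with DMSO and probe and 100% = probe without SIAE; inhibitors lower polarization as more probe stays unbound to SIAE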
* marks the source's active call; other numbers are inactive results; . = no result shown.

SMILES	TCR-CD3 inh	ABHD4 inh	PRMT1 inh	HTRA1 inhibitor	SIAE inh	SIAE confirm
CCC(CC)c1nnc(NC(=O)CCS(=O)(=O)Cc2ccccc2)s1	7	1	6	-4	6	.
Cc1sc2nc(CSCC(=O)Nc3ccc(C(F)(F)F)cc3)[nH]c(=O)c2c1C	-2	-3	4	-6	15	.
COc1ccc(C(=O)C[n+]2ccccc2/C=N/O)cc1	-2	-2	-3	1	18*	6
COc1cccc(C2SCC(=O)N2c2ccc(C)cc2)c1OC (stereo not given)	-3	5	-4	-3	8	.
C[C@H](CO)N1C[C@H](C)[C@@H](CN(C)S(=O)(=O)c2ccccc2)Oc2ccc(NC(=O)Cc3ccccc3)cc2C1=O	3	-1	1	-21	-5	.
COc1cccc(/C=C2\CC3(OC(=O)C(C)(C)C)CCCN2C3)c1 (stereo not given)	.	7	-2	.	1	.
CC(C)Cc1nnc(NC(=O)CCNC(=O)c2ccco2)s1	2	-1	1	1	29*	1
O=C1CCN(Cc2ccc(O)cc2)CCN1[C@H](CO)Cc1ccccc1	3	5	1	1	18*	1
Cc1cccc(N(CC(=O)N2CCCC2)S(=O)(=O)c2ccccc2)c1C	-12	1	1	1	22*	0
COc1ccc(C(=O)NN=C2CCCC2)cc1	0	0	2	3	20*	-5
CCOC(=O)c1c(C)[nH]c(C(=O)NCCc2ccc(OC)c(OC)c2)c1C	3	1	-2	-4	22*	-2
COc1cc2ccccc2cc1C(=O)N1CCCC1	-3	0	-1	5	22*	-6
N#Cc1c(N)nc2c(c1-c1cccnc1)CCCCC2	1	0	-2	3	-3	.
O=C(/C=C/NNC(=O)c1ccc(Cl)cc1)c1ccccc1	12	1	-4	24	6	.
COc1cc(/C=C(/C#N)c2ccc(C)cc2)ccc1Oc1ccc([N+](=O)[O-])cn1	2	-12	-2	3	35*	-2
O=C(Cc1ccc(Nc2nc3ccc(Br)cc3[nH]2)cc1)NCCc1cccs1	-1	16	0	9	20*	7
COC(=O)C(Cc1c[nH]c2ccccc12)NC(=O)c1cncc(Br)c1 (stereo not given)	-4	4	-2	-1	20*	1
CC(C)(C)C(=O)CSc1nc2c(c(-c3cccs3)c1C#N)CCC2	6	1	3	-29	-4	.
C=CCN(CC#CC1=CCCCC1)CC1CC1	.	5	-4	.	1	.
COc1ccc(C/C(C)=N/NC(=O)c2ccc(Cl)cc2)cc1	-1	-1	0	-1	-2	.
O=C(Nc1cc(Cl)ccc1N1CCOCC1)c1ccc(Br)o1	-2	-3	0	-1	24*	1
COc1ccc(-c2cc(NC(=O)Cc3c(C)[nH]c4ccccc34)ccc2Nc2cccnc2)cc1OC	0	5	2	.	17*	6
COc1ccc2nc(SCc3cnc(C)nc3N)[nH]c2c1	4	10	1	1	19*	-4
O=C(COc1ccccc1)NC(=S)Nc1cccc2c(O)cccc12	12	29	18	2	25*	4
Cc1[nH]c(=O)c(C#N)c2c1COC(C)(C)C2	.	.	.	-1	.	.
SMILES	TCR-CD3 inh	ABHD4 inh	PRMT1 inh	HTRA1 inhibitor	SIAE inh	SIAE confirm
O=C(O)/C(=C\c1ccc(-c2ccccc2[N+](=O)[O-])o1)c1ccccc1	3	12	2	-9	9	.
COc1ccc(Cn2ccc3ccc(-c4ccc5ccn(C(=O)C6CCC6)c5c4)cc32)cc1	.	-12	-5	.	-9	.
CCOC(=O)CNC(=O)CSc1nnc(-c2ccc(C(C)(C)C)cc2)n1-c1ccc(Cl)cc1	.	-6	-2	.	-1	.
Fc1cc(F)c2nc(Nc3nc4cc5c(cc4s3)OCO5)sc2c1	7	2	0	2	25*	85*
O=C1C(=O)N(Cc2ccc(-c3ccccc3)cc2)c2ccc(OC(F)(F)F)cc21	.	3	3	.	1	.
CCN(CC(=O)Nc1ccc(NC(C)=O)cc1)C(=O)Cc1cccc2ccccc12	-2	-6	-2	-2	1	.
Nc1nnn(CC(=O)N/N=C/c2cn[nH]c2-c2ccccc2)n1	-4	0	2	3	21*	0
COc1ccc(NC(=O)CSc2nnc3ccc(-c4cccnc4)nn23)cc1OC	3	-3	-1	0	21*	4
Cc1ccc(-c2cc(C(=O)OCC(=O)N(C)C3CCS(=O)(=O)C3)c3ccccc3n2)o1 (stereo not given)	0	-3	16	-2	4	.
O=C(O)c1cccc([N+](=O)[O-])c1C(=O)Nc1ccc2ccccc2c1	-1	2	4	2	21*	7
Cc1ccc2nc(-c3cccc(N)c3)[nH]c2c1	6	6	-1	-1	3	.
COc1cccc(CN2C(=O)c3ccccc3S2(=O)=O)c1	-5	-7	1	-3	17*	-1
Cc1cccc(C(=O)NCC(c2ccco2)N2CCc3ccccc32)c1 (stereo not given)	2	8	1	-9	22*	9
COc1ccccc1N1CCN(CCCCOc2cccc3ccccc23)CC1	2	14	-3	-2	50*	7
CN1CCC(=NNC(=O)CN(c2cccc([N+](=O)[O-])c2)S(=O)(=O)c2ccccc2)CC1	6	-3	-6	-5	23*	-1
CC(=O)c1cccc(S(=O)(=O)N2CCC(C(=O)Oc3ccc(-c4nnco4)cc3)CC2)c1	0	-9	2	0	22*	16
O=C(CSc1nnc(-c2ccccc2)n1-c1ccc(Cl)cc1)Nc1ccc2cn[nH]c2c1	.	3	-2	.	2	.
S=c1[nH]nc(Cn2c(-c3ccccn3)nc3ccccc32)n1-c1ccc2c(c1)OCCO2	4	2	0	4	19*	3
O=C(CSc1nnc(-c2cccs2)n1Cc1ccco1)Nc1ccc(Oc2ccccc2)cc1	.	-33	1	.	-13	.
Cc1ccc(CNC(=O)[C@@H](Cc2ccccc2)NC(=O)[C@H]2O[C@@H](n3ccc(N)nc3=O)[C@H](O)[C@@H]2O)o1	-2	-1	0	.	18*	14
COc1ccc(C=Nn2c(-c3ccccc3F)n[nH]c2=S)cc1OCc1ccccc1	.	-18	20	.	0	.
COc1ccc(CN2C(=O)c3cccnc3C2Nc2ccc(OC)c(Cl)c2)cc1 (stereo not given)	6	-2	0	-3	3	.
CCOC(=O)CN1CC23C=CC(O2)C(C(=O)Nc2cc(OC)ccc2OC)C3C1=O (stereo not given)	-9	3	0	10	17*	-7
